The text below walks through data of the array DNA melting data of Ke et al. (doi:10.1101/2024.01.08.574731).

The nature of series [1]: melting temperature; fluorescence melt of hairpins on a sequencing array, two-state fit, raised by 9.35 °C to match UV melts. Conditions: sodium 0.088 M. The method, boiled down: (§1)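 Two-state fits, bootstrapped, provided melting temperature and folding enthalpy from Cy3 fluorescence normalised to pre-quench Cy3 and to control constructs. Library hairpins with annealed Cy3 and quencher oligos were imaged on a sequenced MiSeq flow cell in 50 mM Na-HEPES pH 8.0, 25 mM NaCl, at 2.5 °C intervals up to 60 °C. Four replicates were combined with inverse-variance weighting. A 9.35 °C upward shift was applied to fitted temperatures to match UV melts.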

Series [2] can be described thus: folding enthalpy; higher = less favourable; fluorescence melt of hairpins on a sequencing array, two-state fit. The following applies: sodium 0.088 M. The method, boiled down: as §1

As to GACCTCGGAAACGAGGCC (.(((((....))))).), the Tm in series [1] worked out at 55.4 °C. For the same sequence, the folding enthalpy in series [2] is -13 kcal/mol.
As to GATCCACTGGTGGATC ((((((....)))))), in series [1], the Tm was 59.1 °C. Further, in series [2], the folding enthalpy was -39.4 kcal/mol.
For GATCGGGCTTCCGATC ((((((....)))))), the Tm in series [1] was found to be 59.4 °C. In addition, in series [2], the folding enthalpy was -41.2 kcal/mol.
As for GCAACGCGAAAGCGAAGC ((..(((....)))..)), in series [1], the Tm was 44.9 °C. Further, in series [2], the folding enthalpy is -12.9 kcal/mol.
On to GCCTTCGAAAGAAGAGGC ((((((....)))..))), for which, in series [1], the Tm was 46 °C. Further, the folding enthalpy in series [2] is -23.4 kcal/mol.
In the same order, the values of GGACGCGGAAACGCGCCC ((.((((....)))).)) are 61.8 °C and -18.6 kcal/mol.
For the sequence GATCATCACCATGATC ((((((....)))))), in series [1], the Tm amounted to 46.8 °C. Besides, the folding enthalpy in series [2] is -36.1 kcal/mol.
The like results for GCTAGAGGAAACCCTAGC (((((.(....).))))) were, in that order, 41.4 °C and -31.2 kcal/mol.
Turning to GGAGTTCGAAAGAATTCC (((.(((....))).))), the Tm in series [1] was 48.6 °C. The folding enthalpy in series [2] was -39.8 kcal/mol.
Regarding GTAACCGAAAGGTTCTAC ((((((....)))..))), the Tm in series [1] was determined as 37.7 °C. Besides, the folding enthalpy in series [2] was -11.3 kcal/mol.
Take GCCTTAGCGAAAGCTGGC (((..(((....)))))): the Tm in series [1] is 51.5 °C. For the same sequence, the folding enthalpy in series [2] was -21 kcal/mol.
The like results for GATTGGGGAAACCTAATC ((((.((....)).)))) were, in that order, 37.5 °C and -29.3 kcal/mol.
Take GTTTTCGAAAGAACAAC ((((((....))).))): the Tm in series [1] came out at 30.5 °C. For the same sequence, the folding enthalpy in series [2] was -12.2 kcal/mol.
Consider GTCGGAGGAAACTCTGGC (.(.(((....))).).), for which, in series [1], the Tm was determined as 37.2 °C. For the same sequence, the folding enthalpy in series [2] is -28.2 kcal/mol.
Take GATCCGCGTTCGGATC ((((((....)))))): the Tm in series [1] is 59 °C. Moreover, in series [2], the folding enthalpy is -36 kcal/mol.
The like results for GTGCGGTCGAAAGACCAC (((..(((....)))))) were, in that order, 57.5 °C and -13.3 kcal/mol.
In the case of GATCGGCGAAAGCCTATC (((.(((....))).))), in series [1], the Tm is 39.9 °C. In series [2], the folding enthalpy is -19.2 kcal/mol.
In the same order, the values of GCGTAGCGAAAGCTCAGC ((..(((....)))..)) are 46 °C and -10.8 kcal/mol.
GCTACCACGAAAGTGAGC (((..(((....)))))): the Tm in series [1] was found to be 33.3 °C. For the same sequence, the folding enthalpy in series [2] was -15.3 kcal/mol.
For the sequence GCAAAAGGAAACTTTCGC ((.((((....)))).)), in series [1], the Tm was 31.8 °C. For the same sequence, the folding enthalpy in series [2] is -20.5 kcal/mol.
In the case of AGAGAGAAATCTCT (((((....))))), the Tm in series [1] amounted to 23.2 °C. Moreover, the folding enthalpy in series [2] is -8.28 kcal/mol.
With GTAAACGAAAGTTTTTAC ((((((....)))..))), the Tm in series [1] was 24.9 °C. For the same sequence, in series [2], the folding enthalpy was -12 kcal/mol.
As to GTGATCGAAAGATTGCAC ((((((....)))..))), the Tm in series [1] was found to be 30.4 °C. For the same sequence, the folding enthalpy in series [2] is -14.5 kcal/mol.
On to GGTCGCGAAAGCGCAACC ((((((....)))..))), for which the Tm in series [1] came out at 42.4 °C. In addition, the folding enthalpy in series [2] is -13.1 kcal/mol.
Turning to ATGGTGAAAACCAT (((((....))))), the Tm in series [1] was found to be 47.1 °C. The folding enthalpy in series [2] is -21.6 kcal/mol.
Take GATAACGGAAACGTTATC (((((((....))))))): in series [1], the Tm worked out at 56.4 °C. Also, the folding enthalpy in series [2] is -47.8 kcal/mol.
With GATCACGGCCGTGATC ((((((....)))))), in series [1], the Tm came out at 66.3 °C. Besides, the folding enthalpy in series [2] is -49.1 kcal/mol.
Consider GATCAGGTCTCTGATC ((((((....)))))), for which the Tm in series [1] is 53.4 °C. For the same sequence, the folding enthalpy in series [2] is -50.3 kcal/mol.
As to GCAACGGGAAACTGTTGC (((((.(....).))))), the Tm in series [1] was 55.6 °C. Moreover, the folding enthalpy in series [2] is -40.8 kcal/mol.
GAACCGCGAAAGCGATTC (((.(((....))).))): the Tm in series [1] was determined as 47.8 °C. Moreover, the folding enthalpy in series [2] was -24.8 kcal/mol.
As for GTCAACACGAAAGTGGAC (((..(((....)))))), the Tm in series [1] was found to be 38.6 °C. In series [2], the folding enthalpy was -19.3 kcal/mol.
For GGGTACCGAAAGGTCCCC (((.(((....))).))), the Tm in series [1] amounted to 55.7 °C. Also, in series [2], the folding enthalpy is -22.9 kcal/mol.
As to GGAAATTCGAAAGAATCC (((..(((....)))))), the Tm in series [1] was 26 °C. The folding enthalpy in series [2] is -9.79 kcal/mol.
In the case of GATCGGTTGGCCGATC ((((((....)))))), the Tm in series [1] is 60.9 °C. The folding enthalpy in series [2] was -42 kcal/mol.
Regarding GTGACAGGAAACTGTCGC (.(((((....))))).), the Tm in series [1] was 53.9 °C. In series [2], the folding enthalpy is -30.2 kcal/mol.
GCCTTAGGAAACTAGGGC (((.(((....))).))): the Tm in series [1] came to 45.5 °C. Further, in series [2], the folding enthalpy is -34.3 kcal/mol.
As to GAGTAGCGAAAGCTCCTC (((.(((....))).))), the Tm in series [1] turned out to be 39.5 °C. Further, in series [2], the folding enthalpy is -20 kcal/mol.
